The source of these data is ChEMBL document CHEMBL5376024, “Small molecule WDR5 inhibitors down-regulate lncRNA expression” (RSC Med Chem, 2024).

What all share (type): cell-based
Assay [1] concerns MDA-MB-231. The assay is described as follows: Inhibition of IncRNA-WDR5 complex in human MDA-MB-231 cells assessed as downregulation of FOXD3-AS1 expression measured at 10 uM after 1 to 3 days by RT-qPCR analysis. Particulars: time 1-3 day. A digest of the protocol: (§1)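 MDA-MB-231 cells (DMEM, 10% FBS, 37 °C, 5% CO2) were seeded in 12-well plates at 1×10^5 cells/well for 1-day runs or 5×10^4 cells/well for 3-day runs. After one day the medium was replaced with medium holding compound (1, 5 or 10 µM) or 0.1% DMSO blank. Total RNA was extracted with TRIzol and analysed by RT-qPCR. Fold change was calculated by 2^-ΔΔCt against GAPDH and the blank. Values are means of individual bioreplicates ± SD.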
Background: Real-time PCR tracks product formation cycle by cycle.

In assay [2] the test system is U2OS. The assay is described as follows: Inhibition of HOTTIP-WDR5 complex formation in human U2OS cells at 10 uM by in vitro RNA immunoprecipitation assay. Put shortly:
(§2)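 RIP assay on purified FLAG-WDR5 loaded at 0.2 mg/mL onto anti-FLAG magnetic beads (Buffer C with 0.1% IGEPAL, 0.1% BSA, 10 µg/mL yeast tRNA; 4 °C, 3 h). The beads were then given 1 µg of U-2 OS total RNA (TRIzol) with or without inhibitor, in 0.1% DMSO in RIP buffer (Tris pH 7.5, KCl, EDTA, RNasin), for 1 h at rt. RNA was read by RT-qPCR as percentage enrichment against a 50% input.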

Assay [3] deals with MDA-MB-231. The assay is described as follows: Inhibition of IncRNA-WDR5 complex in human MDA-MB-231 cells assessed as downregulation of HOTTIP expression measured at 10 uM after 1 day by RT-qPCR analysis. Put shortly:
as §1

For assay [4], the system named is U2OS. Nature of the assay: Inhibition of HOXC13-AS-WDR5 complex formation in human U2OS cells at 10 uM by in vitro RNA immunoprecipitation assay. A digest of the protocol: as §2
Assay [5] relates to MDA-MB-231. Nature of the assay: Inhibition of IncRNA-WDR5 complex in human MDA-MB-231 cells assessed as downregulation of HOTTIP expression measured at 10 uM after 3 days by RT-qPCR analysis. Particulars: time 3.0 day. A digest of the protocol: as §1

Active and inactive are the calls of the source. The calls are words filed in the database; no cut-off is given here.

With `CNC(=O)c1cc(C2(C#N)CCC2)cc(NS(=O)(=O)c2cc(Br)cc(Cl)c2O)c1O`, the inhibition result in the assay with MDA-MB-231 [1] and with MDA-MB-231 [3] was “inactive” throughout. The inhibition result in the assay with U2OS [2], with U2OS [4] and in the assay with MDA-MB-231 [5] was “Active” throughout.

Consider `CN1CCN(c2ccc(-c3cccc(CN4CCOCC4)c3)cc2NC(=O)c2c[nH]c(=O)cc2C(F)(F)F)CC1`, for which the inhibition result with U2OS [2] and in the assay on U2OS [4] was “inactive” in each case. In addition, the inhibition entry in the assay on MDA-MB-231 [3] is “Active”.
